For series [1], the system named is Trypanosoma brucei. Put plainly: Binding affinity to Trypanosoma brucei MetRS at 100 uM by thermal shift assay. An outline of the steps:
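Thermal shift (ΔTm) read-out with T. brucei MetRS at 0.4 mg/ml and 5% DMSO; otherwise per an earlier protocol. The test agent was at the single concentration in the curator's line. Repeated three times independently.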

In series [2] the test system is Trypanosoma brucei. Put plainly: Inhibition of protein synthesis in Trypanosoma brucei assessed as reduction in [3H]L-histidine incorporation into proteins incubated for 4 hrs by scintillation counting. In kind it is functional, organism-based.
Series [3] concerns the target ATP-dependent translocase ABCB1 (Homo sapiens, UniProt P08183). Put plainly: Binding affinity to MDR1 expressed in MDCK2 cells assessed as absorptive quotient at 3 uM in absence of 2 uM by mass spectroscopy. In kind it is ADME, cell-based. Particulars: dog, mdck-ii. An outline of the steps:
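Monolayers preincubated about 30 min with or without 2 μM elacridar, then given compound at 3 μM final (apical). After 60 min shaking, both chambers were sampled for MS. Integrity checked by Lucifer Yellow and TEER. Triplicate. Papp(A-B) and AQ calculated.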

Series [4] is described as follows: Inhibition of Trypanosoma brucei MetRS aminoacylation activity assessed as reduction in [3H]methionine incorporation into Escherichia coli tRNA pre-incubated for 15 mins before tRNA addition and measured after 120 mins by scintillation counting. An outline of the steps:
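Recombinant enzyme at 10 nM, preincubated 15 min with 12-point two-fold inhibitor dilutions in 25 mM HEPES pH 7.9, 10 mM MgCl2, 50 mM KCl, spermine, BSA, DTT, 1% DMSO and pyrophosphatase. Reaction started with 400 μg/mL E. coli tRNA, 0.1 mM ATP and 250 nM [3H]methionine, run 120 min at room temperature. TCA-precipitated and filtered for scintillation counting. Quadruplicate, with IC50 by sigmoidal fit.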

The nature of series [5]: Selectivity ratio of IC50 for human MetRS to IC50 for Trypanosoma brucei MetRS. An outline of the steps:
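Ratio of the human mitochondrial MetRS IC50 to the T. brucei MetRS IC50, each from a [3H]methionine aminoacylation assay.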

The subject of series [6] is Trypanosoma brucei brucei. Put plainly: Growth inhibition of Trypanosoma brucei brucei 427 blood stream forms after 48 hrs by alamar blue assay. In kind it is functional, organism-based. Particulars: Trypanosoma brucei, 427, 48 h. An outline of the steps:
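Strain 427 bloodstream forms cultured in HMI-9 with 10% FBS at 37°C, 5% CO2. Triplicate wells seeded at 5×10^4 trypomastigotes with serial compound dilutions from 20 mM DMSO stocks. AlamarBlue read-out at 48 h, with pentamidine as the positive control.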
Background: Alamar Blue is a resazurin reagent that responds to reducing activity.

Series [7] in a line: Cytotoxicity against human CRL8155 cells incubated for 48 hrs by alamar blue assay. In kind it is cell-based. The following applies: CRL8155, 48 h. An outline of the steps: (§1)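 […] cells in RPMI or HepG2 cells in DMEM/F-12, each with 10% serum, seeded at 5×10^3 per well. Exposed to serial compound dilutions for 48 h.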
Series [8] in a line: Permeability across MDCK2-MDR1 cells expressing MDR1 at 3 uM in absence of 2 uM P-gp inhibitor Elacridal by mass spectroscopy. In kind it is ADME, cell-based, Canis lupus familiaris. Particulars: dog, mdck-ii. An outline of the steps:
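MDR1-MDCKII cells seeded on Transwell inserts and assayed 3 days later at 37°C in HBSS with glucose and HEPES. Monolayers preincubated about 30 min with or without 2 μM elacridar, then given compound at 3 μM final (apical). After 60 min shaking, both chambers were sampled for MS. Integrity checked by Lucifer Yellow and TEER. Triplicate. Papp(A-B) and AQ calculated.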

The test system of a further series is HepG2. The series is described as follows: Cytotoxicity against human HepG2 cells incubated for 48 hrs by alamar blue assay. Particulars: HepG2, 48 h. The series is classed as cell-based. An outline of the steps:
as §1

Series [9] is described as follows: Drug level in Swiss Webster mouse brain at 5 mg/kg, ip after 60 mins by MS/MS method. In kind it is ADME, organism-based. Set-up: dose 5 mg/kg, route intraperitoneal. Particulars: read-out: Drug uptake. An outline of the steps:
(§2)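 Female Swiss Webster mice, 6-8 weeks old, three per compound, given 5 mg/kg IP in 5% DMSO/3% EtOH/7% Tween 80 saline. Killed at 1 h. Plasma and homogenised brain extracted with acetonitrile containing an extraction standard, with spiked blank brains used for standardisation. Quantified by LC-MS/MS.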

Series [10] in a line: Cmax in mouse at 50 mg/kg, po administered as single dose measured over 6 hrs by MS/MS method. In kind it is ADME, organism-based. Also on record: dose 50 mg/kg, route oral. Particulars: in vivo. An outline of the steps:
(§3)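 Mice, three per group, given one oral dose of 50 mg/kg in 5% DMSO, 3% EtOH, 7% Tween 80 in saline. Tail-snip blood taken at 0.5, 1, 2, 3, 4 and 6 h. Plasma extracted with acetonitrile and quantified by LC-MS/MS.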

Series [11] in a line: Tmax in mouse at 50 mg/kg, po administered as single dose measured over 6 hrs by MS/MS method. The series is classed as ADME, organism-based. Set-up: dose 50 mg/kg, route oral. Particulars: in vivo. An outline of the steps:
as §3

Series [12] can be described thus: Half life in mouse at 50 mg/kg, po administered as single dose measured over 6 hrs by MS/MS method. In kind it is ADME, organism-based. Set-up: dose 50 mg/kg, route oral. Particulars: in vivo. An outline of the steps:
as §3

Series [13] is described as follows: AUC in mouse at 50 mg/kg, po administered as single dose measured over 6 hrs by MS/MS method. The series is classed as ADME, organism-based, Plasma. Also on record: time < 6 hr, dose 50 mg/kg, route oral. The following applies: plasma. An outline of the steps:
as §3

Series [14] in a line: Plasma concentration in Swiss Webster mouse at 5 mg/kg, ip after 60 mins by MS/MS method. In kind it is ADME, organism-based. Set-up: dose 5 mg/kg, route intraperitoneal. An outline of the steps: as §2

Each structure is given as a SMILES string.

As a reminder, the ΔTm is the shift of the melting midpoint relative to a reference. As a reminder, the IC50 is the concentration at which inhibition is half-maximal. As a reminder, the EC50 is the concentration giving half of the maximal effect. A higher EC50 goes with weaker potency. The term Papp denotes the rate of passage across a membrane or cell layer, normalised by area and donor concentration. Low readings indicate poor permeation, high ones ready permeation. A word on the Cmax: it is the peak of the concentration-time curve. Broadly, the Tmax is the time from dosing to the highest level. As a reminder, the half-life is the time needed for the level to fall by half in the phase considered. High values mean slow loss, low ones fast loss. The term AUC denotes concentration integrated over time. A low value points to low exposure.

ATP-dependent translocase ABCB1, sequence (P08183 whole entry): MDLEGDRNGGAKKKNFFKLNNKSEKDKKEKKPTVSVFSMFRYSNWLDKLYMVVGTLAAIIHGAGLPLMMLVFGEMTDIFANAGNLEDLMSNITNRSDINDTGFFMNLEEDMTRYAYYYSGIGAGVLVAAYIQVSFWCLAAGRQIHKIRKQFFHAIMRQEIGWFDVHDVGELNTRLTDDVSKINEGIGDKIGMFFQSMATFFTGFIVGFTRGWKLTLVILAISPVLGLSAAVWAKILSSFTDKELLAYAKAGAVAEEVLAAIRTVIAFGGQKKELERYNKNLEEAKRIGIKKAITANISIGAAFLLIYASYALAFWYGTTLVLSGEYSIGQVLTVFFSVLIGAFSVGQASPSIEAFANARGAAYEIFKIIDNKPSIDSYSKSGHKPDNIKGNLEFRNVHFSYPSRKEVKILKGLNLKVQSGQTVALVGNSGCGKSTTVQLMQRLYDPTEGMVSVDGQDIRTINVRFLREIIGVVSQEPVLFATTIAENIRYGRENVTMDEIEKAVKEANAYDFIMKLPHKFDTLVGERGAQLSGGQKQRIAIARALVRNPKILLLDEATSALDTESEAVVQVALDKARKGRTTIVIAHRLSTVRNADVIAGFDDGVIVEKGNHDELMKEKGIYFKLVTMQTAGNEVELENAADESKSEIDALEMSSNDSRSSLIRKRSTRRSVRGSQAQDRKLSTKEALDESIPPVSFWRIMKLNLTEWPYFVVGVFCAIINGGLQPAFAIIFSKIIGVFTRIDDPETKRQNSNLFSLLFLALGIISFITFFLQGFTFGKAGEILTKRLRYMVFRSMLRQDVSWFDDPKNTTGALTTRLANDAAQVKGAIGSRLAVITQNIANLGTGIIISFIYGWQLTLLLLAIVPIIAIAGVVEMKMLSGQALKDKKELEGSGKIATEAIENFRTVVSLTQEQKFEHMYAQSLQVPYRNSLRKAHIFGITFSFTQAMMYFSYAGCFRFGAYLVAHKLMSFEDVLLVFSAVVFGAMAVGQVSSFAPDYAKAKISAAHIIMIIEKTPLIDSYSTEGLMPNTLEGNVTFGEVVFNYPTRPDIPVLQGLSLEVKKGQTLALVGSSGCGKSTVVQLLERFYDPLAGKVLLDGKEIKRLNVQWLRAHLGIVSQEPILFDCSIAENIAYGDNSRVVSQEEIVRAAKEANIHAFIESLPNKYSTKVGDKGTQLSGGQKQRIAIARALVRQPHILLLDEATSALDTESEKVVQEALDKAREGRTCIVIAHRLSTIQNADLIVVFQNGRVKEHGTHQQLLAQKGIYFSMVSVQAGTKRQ

Consider `O=C(NCCCNCc1cc(Cl)cc(Cl)c1)Nc1ccncc1`, for which, in the series on Trypanosoma brucei [1], the ΔTm amounted to 3.1 °C.

For the compound `Nc1cccc(NC(=O)NCCCNCc2cc(Cl)cc(Cl)c2)c1`, the ΔTm with Trypanosoma brucei [1] came out at 4.3 °C.

In the case of `C[C@@H]1C[C@@H]([C@H](O)CC2CC(=O)NC(=O)C2)C(=O)[C@@H](C)C1`, the inhibition result in the series on Trypanosoma brucei [2] was “Dose-dependent effect”.

As to `CC(C)NCC(O)COc1cccc2ccccc12` (centres undefined) [PROPRANOLOL], the AQ in series [3] was under 0.5.

For `O=C(NCCCNCc1ccc(Cl)cc1)Nc1ccccc1`, the ΔTm in the series on Trypanosoma brucei [1] is 2.5 °C.

Regarding `O=C(NCCCNCc1cc(Cl)cc(Cl)c1)Nc1ccc(F)cc1`, in the series on Trypanosoma brucei [1], the ΔTm was found to be 6.3 °C.

Consider `O=C(NCCCNCc1ccccc1Cl)Nc1ccccc1`, for which the ΔTm in the series on Trypanosoma brucei [1] is 1.9 °C.

Consider `COc1ccccc1CNCCCNC(=O)Nc1ccccc1`, for which the ΔTm in the series on Trypanosoma brucei [1] came out at 1.1 °C.

Turning to `CCOc1cccc(CNCCCNC(=O)Nc2ccccc2)c1`, the ΔTm in the series on Trypanosoma brucei [1] was 2.7 °C.

Consider `O=C(NCCCNCc1cc(Cl)cc(Cl)c1)Nc1ccccn1`, for which, in the series on Trypanosoma brucei [1], the ΔTm turned out to be 4.5 °C.

As to `COc1ccc(CNCCCNC(=O)Nc2ccccc2)cc1`, the ΔTm in the series on Trypanosoma brucei [1] came out at 1.1 °C.

As for `COc1cccc(CNCCCNC(=O)Nc2ccccc2)c1`, the ΔTm with Trypanosoma brucei [1] was determined as 4.7 °C.

With `COc1cc(Cl)cc(CNCCCNC(=O)Nc2ccccc2)c1`, the ΔTm in the series on Trypanosoma brucei [1] was found to be 7.7 °C. Further, the concentration for half-maximal inhibition (IC50) in [4] turned out to be 0.045 µM. The Ratio IC50 in series [5] was found to be 186. For the same compound, the EC50 in series [6] was determined as 0.33 µM; in [7] it was 20 µM. The compound also gave a Papp in series [8] of 7.3 ×10⁻⁶ cm/s. Also, the AQ in series [3] was found to be 0.49.

On to `O=C(NCCCNCc1cccc(Cl)c1)Nc1ccccc1`, for which, in the series on Trypanosoma brucei [1], the ΔTm is 5.5 °C.

In the case of `O=C(NCCCNCc1cc(Cl)cc(Cl)c1)Nc1ccccc1`, the ΔTm in the series on Trypanosoma brucei [1] was 7.8 °C. Further, in series [4], the IC50 is 0.057 µM. The concentration for a half-maximal effect (EC50) in [6] is 0.415 µM; with HepG2, 20 µM. This compound registered a Papp in series [8] of 35.6 ×10⁻⁶ cm/s. In addition, the concentration at 1 h in [9] was found to be 1800 nM; in [14] it was 120 nM. For the same compound, the maximum concentration (Cmax) in series [10] worked out at 1350 nM. Also, in series [11], the Tmax is 30 min. Besides, the half-life in series [12] was determined as 65 min. In series [13], this compound gave an AUC at 6 h of 2.53 µM·h. The AQ in [3] is listed as 0.21.

On to `CCOc1ccccc1CNCCCNC(=O)Nc1ccccc1`, for which, in the series with Trypanosoma brucei [1], the ΔTm stood at 1.1 °C.

With `O=C(NCCCNCc1cc(Cl)cc(Cl)c1Cl)Nc1ccccc1`, the thermal shift (ΔTm) in the series on Trypanosoma brucei [1] was determined as 6.4 °C.

These data come from ChEMBL document CHEMBL2157993, “Urea-based inhibitors of Trypanosoma brucei methionyl-tRNA synthetase: selectivity and in vivo characterization” (J Med Chem, 2012).
